Experimental data collected from several papers.
Compare with care: the assays were run in different laboratories.

SMILES	system	setting	half-life [h]
CCCC[C@@H]1NC(=O)[C@H](Cc2ccc(O)cc2)NC(=O)[C@@H]2CCCN2C(=O)[C@H](CC(=O)O)NC(=O)[C@H](C)NC(=O)[C@H](Cc2ccccc2)NC(=O)[C@@H]2CSCCC(=O)N3CN(CN(C3)C(=O)CCSC[C@H](NC(C)=O)C(=O)N[C@@H](CC(C)(C)C)C(=O)N[C@@H](CCC(=O)O)C(=O)N[C@@H](CCC(=O)O)C(=O)N[C@H](CCCCNC(=O)CCc3cn(CCOCCOCCOCCN(CCOCCOCCOCCC(=O)N[C@H]4CSCCC(=O)N5CN6CN(C5)C(=O)CCSC[C@H](NC(=O)[C@@H](CC(=O)O)NC(=O)[C@H](Cc5cccc7ccccc57)NC(=O)[C@@H]5CCCN5C4=O)C(=O)N[C@@H](CCSC)C(=O)N[C@@H](CCCCNC(=N)N)C(=O)N[C@@H](CC(=O)O)C(=O)N[C@@H](Cc4c[nH]c5ccccc45)C(=O)N[C@@H](CO)C(=O)N[C@@H]([C@@H](C)O)C(=O)N4CCC[C@H]4C(=O)N4C[C@H](O)C[C@H]4C(=O)N[C@@H](Cc4c[nH]c5ccccc45)C(=O)N[C@H](C(N)=O)CSCCC6=O)CCOCCOCCOCCn4cc(CCC(=O)NCCCC[C@H]5NC(=O)[C@H](CCC(=O)O)NC(=O)[C@H](CCC(=O)O)NC(=O)[C@H](CC(C)(C)C)NC(=O)[C@@H](NC(C)=O)CSCCC(=O)N6CN7CN(C6)C(=O)CCSC[C@H](NC(=O)[C@H](Cc6ccc(O)cc6)NC(=O)[C@@H]6CCCN6C5=O)C(=O)N[C@@H](Cc5ccccc5)C(=O)N[C@@H](C)C(=O)N[C@@H](CC(=O)O)C(=O)N5CCC[C@H]5C(=O)N[C@@H](Cc5ccc(O)cc5)C(=O)N[C@@H](CCCC)C(=O)N[C@H](C(N)=O)CSCCC7=O)nn4)nn3)C(=O)N3CCC[C@H]3C(=O)N[C@@H](Cc3ccc(O)cc3)C(=O)N2)C(=O)CCSC[C@@H](C(N)=O)NC1=O	rat, plasma	intravenous, 2 mg/kg	2.1
O=C(Nc1cccnn1)N1CCN([C@@H]2CCOc3cc(C(F)(F)F)ccc32)CC1	male Sprague-Dawley rat, plasma	oral, 0.3 mg/kg	3.3
COc1ccc2c3c1O[C@H]1C[C@@H](OC(=O)c4ccccc4)C=C[C@@]31CCN(C)C2	rat, brain	intravenous, 5 mg/kg	1.95
CN1CCN(Cc2ccc(NC(=O)c3cncc(C#Cc4cnc(N)c5ncccc45)c3)cc2C(F)(F)F)CC1	rat, plasma	intravenous, 2 mg/kg	3.4
O=C([O-])C(=O)[O-].[NH-][C@@H]1CCCC[C@H]1[NH-].[Pt+4] (relative stereo)	rat, plasma	oral, 10 mg/kg	1.53
Cc1ncc(C)n2nc(/C=C/c3nc(N4CCCC4)cc(N4CCOCC4)n3)nc12	male Sprague-Dawley rat, plasma	intravenous, 0.1 mg/kg	4.6
[2H]C([2H])(c1cc(F)c(F)cc1F)n1c(=O)n(Cc2ncn(C)n2)c(=O)[nH]/c1=N\c1cc2cn(C)nc2cc1Cl	male Sprague-Dawley rat, plasma	intravenous, 5 mg/kg	3.37
CCCC[C@@H]1NC(=O)[C@H](Cc2ccc(O)cc2)NC(=O)[C@@H]2CCCN2C(=O)[C@H](CC(=O)O)NC(=O)[C@H](C)NC(=O)[C@H](Cc2ccccc2)NC(=O)[C@@H]2CSCCC(=O)N3CN(CN(C3)C(=O)CCSC[C@H](NC(C)=O)C(=O)N[C@@H](CC(C)(C)C)C(=O)N3CCC[C@H]3C(=O)N[C@@H](CCC(=O)O)C(=O)N[C@H](CCCCNC(=O)CCc3cn(CCOCCOCCOCCN(CCOCCOCCOCCC(=O)N[C@H]4CSCCC(=O)N5CN6CN(C5)C(=O)CCSC[C@H](NC(=O)[C@@H](CC(=O)O)NC(=O)[C@H](Cc5cccc7ccccc57)NC(=O)[C@@H]5CCCN5C4=O)C(=O)N[C@@H](CCSC)C(=O)N[C@@H](CCCCNC(=N)N)C(=O)N[C@@H](CC(=O)O)C(=O)N[C@@H](Cc4c[nH]c5ccccc45)C(=O)N[C@@H](CO)C(=O)N[C@@H]([C@@H](C)O)C(=O)N4CCC[C@H]4C(=O)N4C[C@H](O)C[C@H]4C(=O)N[C@@H](Cc4c[nH]c5ccccc45)C(=O)N[C@H](C(N)=O)CSCCC6=O)CCOCCOCCOCCn4cc(CCC(=O)NCCCC[C@H]5NC(=O)[C@H](CCC(=O)O)NC(=O)[C@@H]6CCCN6C(=O)[C@H](CC(C)(C)C)NC(=O)[C@@H](NC(C)=O)CSCCC(=O)N6CN7CN(C6)C(=O)CCSC[C@H](NC(=O)[C@H](Cc6ccc(O)cc6)NC(=O)[C@@H]6CCCN6C5=O)C(=O)N[C@@H](Cc5ccccc5)C(=O)N[C@@H](C)C(=O)N[C@@H](CC(=O)O)C(=O)N5CCC[C@H]5C(=O)N[C@@H](Cc5ccc(O)cc5)C(=O)N[C@@H](CCCC)C(=O)N[C@H](C(N)=O)CSCCC7=O)nn4)nn3)C(=O)N3CCC[C@H]3C(=O)N[C@@H](Cc3ccc(O)cc3)C(=O)N2)C(=O)CCSC[C@@H](C(N)=O)NC1=O	rat, plasma	intravenous, 2 mg/kg	3.1
Cl.Cl.O=C(CCN1CCCCC1)c1ccc(-c2ccc(C(=O)CCN3CCCCC3)cc2)cc1	Sprague-Dawley rat, plasma	intravenous, 5 mg/kg	0.08
CC(=O)N[C@@H](C)C(=O)N[C@H]1CSSC[C@@H](C(=O)O)NC(=O)[C@H](Cc2ccccc2)NC(=O)[C@@H]2CCCN2C(=O)[C@H](Cc2c[nH]c3ccccc23)NC(=O)[C@H](CC(C)C)NC(=O)[C@H](CC(C)C)NC(=O)[C@H](CC(=O)O)NC(=O)[C@H](Cc2ccccc2)NC(=O)[C@H](Cc2c[nH]cn2)NC(=O)[C@H]([C@@H](C)O)NC(=O)[C@H](Cc2ccccc2)NC1=O	male Sprague-Dawley rat, plasma	intravenous	0.0303
CCCCCn1cc(C(=O)Nc2cccc3ccccc23)c2ccccc21	male Long-Evans rat, plasma	intraperitoneal, 3 mg/kg	11.6
Cn1cnc(Cn2c(=O)[nH]/c(=N\c3cc4cn(C)nc4cc3Cl)n(Cc3cc(F)c(F)cc3F)c2=O)n1	male Sprague-Dawley rat, plasma	intravenous, 5 mg/kg	3.29
COC(=O)C(NC(=O)c1cn(CCCCCF)c2ccccc12)C(C)(C)C (stereo not drawn)	male Sprague-Dawley rat, plasma	subcutaneous, 50 µg/kg	6.89
[2H]C([2H])([2H])n1cc2cc(Nc3nc(=O)n(Cc4ncn(C)n4)c(=O)n3Cc3cc(F)c(F)cc3F)c(Cl)cc2n1	male Sprague-Dawley rat, plasma	intravenous, 5 mg/kg	3.68
N=c1c2c(-c3ccccc3)c(-c3ccccc3)n(Cc3ccccc3)c2ncn1[C@H]1CC[C@H](O)CC1	male Sprague-Dawley rat, plasma	oral, 2 mg/kg, single dose	8.9
